According to ChEMBL document CHEMBL3243962, “Antileukemic activity of derivatives of 1,2-dimethyl-3,4-bis(hydroxymethyl)-5-phenylpyrrole bis(N-methylcarbamate)” (J Med Chem, 1979):

Columns and labels:
Mus musculus [1] = test: Toxicity in mouse P388 cells allografted CD2F1 mouse assessed as body weight loss at 7.5 mg/kg, ip of total 9 doses starting 24 hrs post tumor inoculation measured on day 5 of inoculation relative to control; type: organism-based; parameters: dose 7.5 mg/kg, route intraperitoneal; settings: in vivo
How it was run: (§1)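 Male CD2F1 mice inoculated ip with 6×10^6 P388 leukemia cells. Compounds given ip as distilled water–Tween 80 suspension, nine daily doses starting 24 h after inoculation; six mice per dose group. Treated-minus-control body-weight change (T − C) and toxicity-day survivors recorded on day 5 (4 days after first dose).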

P388 [2] = test: Antitumor activity against mouse P388 cells allografted in CD2F1 mouse assessed as increase in mouse survival at 15 mg/kg, ip of total 9 doses starting 24 hrs post tumor inoculation measured on day 5 of inoculation relative to control; type: functional; settings: route intraperitoneal
How it was run: (§2)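 Male CD2F1 mice inoculated ip with 6×10^6 P388 leukemia cells. Dosing was ip as a suspension in distilled water–Tween 80, nine daily doses starting 24 h after inoculation. Activity was read as median survival time of treated vs control mice (% T/C); % T/C ≥ 120 was considered significant. Groups were 6 mice.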

Mus musculus [3] = test: Toxicity in mouse P388 cells allografted CD2F1 mouse assessed as mouse survival at 15 mg/kg, ip of total 9 doses starting 24 hrs post tumor inoculation measured on day 5 of inoculation relative to control; type: organism-based; parameters: dose 15 mg/kg, route intraperitoneal; settings: in vivo
How it was run: (§3)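 Male CD2F1 mice bearing ip P388 leukemia (6×10^6 cells) were dosed ip with nine daily doses in distilled water–Tween 80 suspension, starting 24 h after inoculation. Survivors per group of 6 were counted on day 5, i.e. 4 days after the first dose. Body-weight change of treated minus control mice was also recorded.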

Mus musculus [4] = test: Toxicity in mouse P388 cells allografted CD2F1 mouse assessed as body weight loss at 60 mg/kg, ip of total 9 doses starting 24 hrs post tumor inoculation measured on day 5 of inoculation relative to control; type: organism-based; parameters: dose 60 mg/kg, route intraperitoneal; settings: in vivo; how it was run: as §1
P388 [5] = test: Antitumor activity against mouse P388 cells allografted in CD2F1 mouse assessed as increase in mouse survival at 60 mg/kg, ip of total 9 doses starting 24 hrs post tumor inoculation measured on day 5 of inoculation relative to control; type: functional; settings: route intraperitoneal; how it was run: as §2
Mus musculus [6] = test: Toxicity in mouse P388 cells allografted CD2F1 mouse assessed as mouse survival at 7.5 mg/kg, ip of total 9 doses starting 24 hrs post tumor inoculation measured on day 5 of inoculation relative to control; type: organism-based; parameters: dose 7.5 mg/kg, route intraperitoneal; settings: in vivo; how it was run: as §3
Mus musculus [7] = test: Toxicity in mouse P388 cells allografted CD2F1 mouse assessed as body weight loss at 15 mg/kg, ip of total 9 doses starting 24 hrs post tumor inoculation measured on day 5 of inoculation relative to control; type: organism-based; parameters: dose 15 mg/kg, route intraperitoneal; settings: in vivo; how it was run: as §1
Mus musculus [8] = test: Toxicity in mouse P388 cells allografted CD2F1 mouse assessed as body weight loss at 30 mg/kg, ip of total 9 doses starting 24 hrs post tumor inoculation measured on day 5 of inoculation relative to control; type: organism-based; parameters: dose 30 mg/kg, route intraperitoneal; settings: in vivo; how it was run: as §1
Mus musculus [9] = test: Toxicity in mouse P388 cells allografted CD2F1 mouse assessed as mouse survival at 30 mg/kg, ip of total 9 doses starting 24 hrs post tumor inoculation measured on day 5 of inoculation relative to control; type: organism-based; parameters: dose 30 mg/kg, route intraperitoneal; settings: in vivo; how it was run: as §3
P388 [10] = test: Antitumor activity against mouse P388 cells allografted in CD2F1 mouse assessed as increase in mouse survival at 30 mg/kg, ip of total 9 doses starting 24 hrs post tumor inoculation measured on day 5 of inoculation relative to control; type: functional; settings: route intraperitoneal; how it was run: as §2
P388 [11] = test: Antitumor activity against mouse P388 cells allografted in CD2F1 mouse assessed as increase in mouse survival at 7.5 mg/kg, ip of total 9 doses starting 24 hrs post tumor inoculation measured on day 5 of inoculation relative to control; type: functional; settings: route intraperitoneal; how it was run: as §2
Mus musculus [12] = test: Toxicity in mouse P388 cells allografted CD2F1 mouse assessed as body weight loss at 120 mg/kg, ip of total 9 doses starting 24 hrs post tumor inoculation measured on day 5 of inoculation relative to control; type: organism-based; parameters: dose 120 mg/kg, route intraperitoneal; settings: in vivo; how it was run: as §1
Mus musculus [13] = test: Toxicity in mouse P388 cells allografted CD2F1 mouse assessed as mouse survival at 1.88 mg/kg, ip of total 9 doses starting 24 hrs post tumor inoculation measured on day 5 of inoculation relative to control; type: organism-based; parameters: dose 1.88 mg/kg, route intraperitoneal; settings: in vivo; how it was run: as §3
Mus musculus [14] = test: Toxicity in mouse P388 cells allografted CD2F1 mouse assessed as mouse survival at 3.75 mg/kg, ip of total 9 doses starting 24 hrs post tumor inoculation measured on day 5 of inoculation relative to control; type: organism-based; parameters: dose 3.75 mg/kg, route intraperitoneal; settings: in vivo; how it was run: as §3
P388 [15] = test: Antitumor activity against mouse P388 cells allografted in CD2F1 mouse assessed as increase in mouse survival at 3.75 mg/kg, ip of total 9 doses starting 24 hrs post tumor inoculation measured on day 5 of inoculation relative to control; type: functional; settings: route intraperitoneal; how it was run: as §2
Mus musculus [16] = test: Toxicity in mouse P388 cells allografted CD2F1 mouse assessed as body weight loss at 3.75 mg/kg, ip of total 9 doses starting 24 hrs post tumor inoculation measured on day 5 of inoculation relative to control; type: organism-based; parameters: dose 3.75 mg/kg, route intraperitoneal; settings: in vivo; how it was run: as §1
Mus musculus [17] = test: Toxicity in mouse P388 cells allografted CD2F1 mouse assessed as body weight loss at 1.88 mg/kg, ip of total 9 doses starting 24 hrs post tumor inoculation measured on day 5 of inoculation relative to control; type: organism-based; parameters: dose 1.88 mg/kg, route intraperitoneal; settings: in vivo; how it was run: as §1
P388 [18] = test: Antitumor activity against mouse P388 cells allografted in CD2F1 mouse assessed as increase in mouse survival at 1.88 mg/kg, ip of total 9 doses starting 24 hrs post tumor inoculation measured on day 5 of inoculation relative to control; type: functional; settings: route intraperitoneal; how it was run: as §2
P388 [19] = test: Antitumor activity against mouse P388 cells allografted in CD2F1 mouse assessed as increase in mouse survival at 50 mg/kg, ip of total 9 doses starting 24 hrs post tumor inoculation measured on day 5 of inoculation relative to control; type: functional; settings: route intraperitoneal; how it was run: as §2
Mus musculus [20] = test: Toxicity in mouse P388 cells allografted CD2F1 mouse assessed as mouse survival at 50 mg/kg, ip of total 9 doses starting 24 hrs post tumor inoculation measured on day 5 of inoculation relative to control; type: organism-based; parameters: dose 50 mg/kg, route intraperitoneal; settings: in vivo; how it was run: as §3
Mus musculus [21] = test: Toxicity in mouse P388 cells allografted CD2F1 mouse assessed as body weight loss at 50 mg/kg, ip of total 9 doses starting 24 hrs post tumor inoculation measured on day 5 of inoculation relative to control; type: organism-based; parameters: dose 50 mg/kg, route intraperitoneal; settings: in vivo; how it was run: as §1
Mus musculus [22] = test: Toxicity in mouse P388 cells allografted CD2F1 mouse assessed as mouse survival at 12.5 mg/kg, ip of total 9 doses starting 24 hrs post tumor inoculation measured on day 5 of inoculation relative to control; type: organism-based; parameters: dose 12.5 mg/kg, route intraperitoneal; settings: in vivo; how it was run: as §3
P388 [23] = test: Antitumor activity against mouse P388 cells allografted in CD2F1 mouse assessed as increase in mouse survival at 100 mg/kg, ip of total 9 doses starting 24 hrs post tumor inoculation measured on day 5 of inoculation relative to control; type: functional; settings: route intraperitoneal; how it was run: as §2
P388 [24] = test: Antitumor activity against mouse P388 cells allografted in CD2F1 mouse assessed as increase in mouse survival at 25 mg/kg, ip of total 9 doses starting 24 hrs post tumor inoculation measured on day 5 of inoculation relative to control; type: functional; settings: route intraperitoneal; how it was run: as §2
Mus musculus [25] = test: Toxicity in mouse P388 cells allografted CD2F1 mouse assessed as body weight loss at 200 mg/kg, ip of total 9 doses starting 24 hrs post tumor inoculation measured on day 5 of inoculation relative to control; type: organism-based; parameters: dose 200 mg/kg, route intraperitoneal; settings: in vivo; how it was run: as §1
Mus musculus [26] = test: Toxicity in mouse P388 cells allografted CD2F1 mouse assessed as mouse survival at 200 mg/kg, ip of total 9 doses starting 24 hrs post tumor inoculation measured on day 5 of inoculation relative to control; type: organism-based; parameters: dose 200 mg/kg, route intraperitoneal; settings: in vivo; how it was run: as §3
Mus musculus [27] = test: Toxicity in mouse P388 cells allografted CD2F1 mouse assessed as body weight loss at 25 mg/kg, ip of total 9 doses starting 24 hrs post tumor inoculation measured on day 5 of inoculation relative to control; type: organism-based; parameters: dose 25 mg/kg, route intraperitoneal; settings: in vivo; how it was run: as §1
Mus musculus [28] = test: Toxicity in mouse P388 cells allografted CD2F1 mouse assessed as body weight loss at 100 mg/kg, ip of total 9 doses starting 24 hrs post tumor inoculation measured on day 5 of inoculation relative to control; type: organism-based; parameters: dose 100 mg/kg, route intraperitoneal; settings: in vivo; how it was run: as §1
P388 [29] = test: Antitumor activity against mouse P388 cells allografted in CD2F1 mouse assessed as increase in mouse survival at 200 mg/kg, ip of total 9 doses starting 24 hrs post tumor inoculation measured on day 5 of inoculation relative to control; type: functional; settings: route intraperitoneal; how it was run: as §2
Mus musculus [30] = test: Toxicity in mouse P388 cells allografted CD2F1 mouse assessed as body weight loss at 12.5 mg/kg, ip of total 9 doses starting 24 hrs post tumor inoculation measured on day 5 of inoculation relative to control; type: organism-based; parameters: dose 12.5 mg/kg, route intraperitoneal; settings: in vivo; how it was run: as §1
Mus musculus [31] = test: Toxicity in mouse P388 cells allografted CD2F1 mouse assessed as mouse survival at 25 mg/kg, ip of total 9 doses starting 24 hrs post tumor inoculation measured on day 5 of inoculation relative to control; type: organism-based; parameters: dose 25 mg/kg, route intraperitoneal; settings: in vivo; how it was run: as §3
P388 [32] = test: Antitumor activity against mouse P388 cells allografted in CD2F1 mouse assessed as increase in mouse survival at 12.5 mg/kg, ip of total 9 doses starting 24 hrs post tumor inoculation measured on day 5 of inoculation relative to control; type: functional; settings: route intraperitoneal; how it was run: as §2
Mus musculus [33] = test: Toxicity in mouse P388 cells allografted CD2F1 mouse assessed as mouse survival at 100 mg/kg, ip of total 9 doses starting 24 hrs post tumor inoculation measured on day 5 of inoculation relative to control; type: organism-based; parameters: dose 100 mg/kg, route intraperitoneal; settings: in vivo; how it was run: as §3

CCCCOc1ccc(-c2c(COC(=O)NC)c(COC(=O)NC)c(C)n2C)cc1
Activity (Mus musculus [1]): 1.3 g
T/C (P388 [2]): 146%
Activity (Mus musculus [3]): Non-toxic
Activity (Mus musculus [4]): 4.1 g
T/C (P388 [5]): 90%
Activity (Mus musculus [6]): Non-toxic
Activity (Mus musculus [7]): 2.1 g
Activity (Mus musculus [8]): 2.8 g
Activity (Mus musculus [9]): Non-toxic
T/C (P388 [10]): 144%
T/C (P388 [11]): 137%
Activity (Mus musculus [12]): 3.4 g

CNC(=O)OCc1c(COC(=O)NC)c(-c2ccc(-c3ccccc3)cc2)n(C)c1C
Activity (Mus musculus [13]): Non-toxic
Activity (Mus musculus [1]): 2.2 g
T/C (P388 [2]): 153%
Activity (Mus musculus [14]): Non-toxic
T/C (P388 [15]): 144%
Activity (Mus musculus [16]): 1.3 g
Activity (Mus musculus [3]): Non-toxic
Activity (Mus musculus [17]): 0.6 g
T/C (P388 [18]): 135%
Activity (Mus musculus [6]): Non-toxic
Activity (Mus musculus [7]): 3.1 g
Activity (Mus musculus [8]): 3.6 g
Activity (Mus musculus [9]): Non-toxic
T/C (P388 [10]): 144%
T/C (P388 [11]): 144%

CNC(=O)OCc1c(COC(=O)NC)c(-c2ccc(Sc3ccccc3)cc2)n(C)c1C
T/C (P388 [19]): 162%
Activity (Mus musculus [20]): Non-toxic
Activity (Mus musculus [21]): 2.1 g
Activity (Mus musculus [22]): Non-toxic
T/C (P388 [23]): 171%
T/C (P388 [24]): 146%
Activity (Mus musculus [25]): 3 g
Activity (Mus musculus [26]): Non-toxic
Activity (Mus musculus [27]): 2.1 g
Activity (Mus musculus [28]): 3.3 g
T/C (P388 [29]): 108%
Activity (Mus musculus [30]): 0.9 g
Activity (Mus musculus [31]): Non-toxic
T/C (P388 [32]): 142%
Activity (Mus musculus [33]): Non-toxic
